Assay outcomes: PubChem BioAssay, Johns Hopkins Ion Channel Center
Sampled rows, rich in hits. Any-hit rate of the full collection: about 3.7%.
KCNK9 inh-1: KCNK9 potassium channel inhibitors, primary screen, HEK293 cells, thallium flux; hit rate 1.2% among 310,000; B-score at 10 µM; Potassium channel subfamily K member 9 (Homo sapiens), Q9NPC2; AID 488922, 2010; FluxOR thallium flux fluorescence; active compounds read low;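 active means ratio B-score over 3 SD below the library mean, with starting fluorescence within 5 SD of its mean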;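 further: negative B-score means less thallium flux so channel inhibition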
hERG protect: hERG rescue from dofetilide block, primary screen, cell-based, CHO-hERG, FluxOR thallium flux, dofetilide IC70; hit rate 0.51% among 310,000; Voltage-gated inwardly rectifying potassium channel KCNH2 (Homo sapiens), Q12809; activation (rescue from dofetilide block), less the hit threshold, % at 10 µM; dofetilide IC70 present;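 active means activation above the mean of controls blocked by dofetilide plus 5 SD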;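 further: thallium influx through hERG after potassium depolarization seen as dye fluorescence rise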
Kir21 block: inhibitors of mouse Kir2.1 inward-rectifier potassium channel. Inward rectifier potassium channel 2 (Mus musculus), P35561. hit rate 0.85% among 310,000. HEK293-Kir2.1, FluxOR thallium flux fluorescence; active compounds read low. B-score at 10 µM;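 active means fluorescence ratio B-score at or below minus 3 SD of library scores, with starting-brightness B-score within 2 SD, cut at about -4.2 in these data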;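 further: channel flux triggered by added potassium and thallium sulfate stimulus; B-score of peak minus minimum fluorescence over baseline after thallium stimulus; more negative B-score means stronger Kir2.1 block with less thallium influx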
KCNQ1 inh: inhibitors of human KCNQ1 channel, primary screen, cell-based, thallium flux, high-throughput. AID 2642, 2010. Potassium voltage-gated channel subfamily KQT member 1 (Homo sapiens), P51787. hit rate 1.3% among 310,000. B-score at 10 µM. CHO-K1 KCNQ1, FluxOR thallium flux fluorescence; active compounds read high;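 active means compounds whose thallium flux B-score, printed positive for inhibition, exceeds three library SD while starting fluorescence stays within three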;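 further: channel opened by potassium depolarization with thallium stimulus after 20 min compound exposure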
KCNQ1 act: potentiators or activators of KCNQ1 channel, primary screen, cell-based, thallium flux, high-throughput; Potassium voltage-gated channel subfamily KQT member 1 (Homo sapiens), P51787; CHO-K1 KCNQ1, thallium flux FluxOR fluorescence; active compounds read high; B-score at 10 µM; hit rate 0.35% among 310,000; AID 2648, 2010;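 active means fluorescence ratio B-score, a plate-corrected score, at least three library SD, with initial intensity B-score within 5 SD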
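Assay system: stable KCNQ1 CHO-K1 line; medium: assay buffer, equal DMSO in all wells; timing: 90 min dye loading and 20 min compound exposure, both at room temperature; technique: kinetic FluxOR thallium fluorescence, 10-s 1-Hz baseline, 110-s post-stimulus read; read-out basis: B score of baseline-normalized fluorescence ratio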
KCNK3 inh: human KCNK3 channel inhibitors, primary screen, CHO cells, FluxOR thallium flux, B-score. Potassium channel subfamily K member 3 (Homo sapiens), O14649. AID 602410, 2012. hit rate 0.84% among 340,000. FluxOR fluorescence; active compounds read low. B-score at 10 µM;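 active means B-score under library mean minus 4 SD, starting fluorescence ratio at most library mean plus 5 SD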;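 further: more negative B-score means stronger inhibition of thallium flux through KCNK3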
Target sequence (O14649 whole entry, looked up): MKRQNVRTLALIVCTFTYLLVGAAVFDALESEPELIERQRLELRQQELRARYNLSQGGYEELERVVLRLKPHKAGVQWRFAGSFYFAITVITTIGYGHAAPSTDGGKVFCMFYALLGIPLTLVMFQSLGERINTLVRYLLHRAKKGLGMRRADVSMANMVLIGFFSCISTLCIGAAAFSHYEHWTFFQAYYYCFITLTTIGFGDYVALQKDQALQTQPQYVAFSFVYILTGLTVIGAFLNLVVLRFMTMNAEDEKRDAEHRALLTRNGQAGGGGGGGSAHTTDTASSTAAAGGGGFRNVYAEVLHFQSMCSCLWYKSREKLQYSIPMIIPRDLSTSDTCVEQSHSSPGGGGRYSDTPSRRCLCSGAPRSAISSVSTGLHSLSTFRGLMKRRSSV
hERG inh: hERG channel inhibition, counter-screen for Kir2.1 inhibitor project, cell-based, thallium flux. hERG-expressing cells. inhibition, % at 10 µM. hit rate 20% among 320. shares compounds with Kir21 block;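 further: host cells are CHO cells stably expressing hERG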
KCNK9 inh-2: KCNK9 channel inhibition, selectivity assay for Kir2.1 inhibitor project, cell-based | shares compounds with Kir21 block | KCNK9-expressing cells, ion flux inhibition | inhibition, % at 10 µM | hit rate 5% among 320 | AID 2329, 2010
Kir2-1 patch inh: mouse Kir2.1 channel blockers, Kir2.1 inhibitor project, cell-based, secondary, automated electrophysiology; shares compounds with Kir21 block; Kir2.1 cells, automated patch-clamp current inhibition; inhibition, % at 25 µM; hit rate 71% among 320; AID 463252, 2010
The depositor's hits bear a star; i = inactive; . = no result shown. Unless noted, how the calls were made is not given here.

SMILES | KCNK9 inh-1 | hERG protect | Kir21 block | KCNQ1 inh | KCNQ1 act | KCNK3 inh | hERG inh | KCNK9 inh-2 | Kir2-1 patch inh
Cc1ccc(C)c(Cn2c3ccccc3c3cnn(CC(=O)NCCCN4CCCCC4)c(=O)c32)c1 | i | -14.7 | -6.16* | i | i | i | i | i | i
Cc1ccc(S(=O)(=O)CC(=O)Nc2nc(C(C)(C)C)cs2)cc1 | i | -14.8 | -1.19 | i | i | i | . | . | .
COc1ccccc1CNCc1ccc(OC)c2ccccc12 | i | -6.4 | -8.14* | i | i | i | i | i | 42.3%*
COc1cccc(N2CCN(C(=O)CNC(=O)c3sc4ccccc4c3Cl)CC2)c1 | i | -10.3 | 0.96 | i | i | i | . | . | .
COC(=O)c1cc([N+](=O)[O-])c(-n2cncn2)c([N+](=O)[O-])c1 | i | -16.0 | -7.7* | i | i | i | i | i | i
CC(C)(c1ccccc1)c1ccc(OCCCNCCO)cc1 | i | -10.9 | -8.55* | i | i | i | i | i | 58.6%*
CN(C)CC1CCCCC1C1(O)c2ccccc2CSc2sccc21 (stereo not drawn) | i | -2.8 | -5.71* | i | i | i | i | i | i
O=S(=O)(c1ccccc1)N1CCCc2ccccc21 | i | -0.7 | -6.45* | i | i | . | i | i | 22.1%*
COc1ccc(CNCc2ccc(OC)c3ccccc23)cc1 | i | -0.2 | -14.4* | i | i | i | i | i | 8.1%*
O=Cc1ccc(-c2cccs2)s1 | . | . | . | . | . | i | . | . | .
COc1ccc(CN(C)C(=O)c2cnc(C)cn2)c(OC)c1OC | i | -3.0 | -1.37 | i | i | i | . | . | .
CCC1CCCCN1C(=S)NC(=O)c1cccc([N+](=O)[O-])c1 (stereo not drawn) | i | 19.6* | 2.67 | i | 28* | i | i | i | i
COc1cccc(/C=C/C(=O)NNC(=O)c2cc(C)oc2C)c1 | i | -14.9 | -0.46 | i | i | i | . | . | .
c1ccc(COc2cccc(CNCc3cccnc3)c2)cc1 | i | -10.6 | -0.48 | i | i | i | . | . | .
O=C(CN1CCCCCCC1)Nc1cc(Cl)cc(Cl)c1 | i | -10.8 | 0.07 | i | i | i | . | . | .
O=C(CSc1n[nH]c(-c2ccc(Br)cc2)n1)NC1CCCC1 | . | . | . | . | . | i | . | . | .
O=C(CSc1nnc(-c2cccnc2)n1Cc1ccco1)c1ccc2ccccc2c1 | i | -4.3 | 0.75 | i | i | i | . | . | .
CCOc1ccc(-c2nn(-c3ccccc3)cc2/C=C2\SC(=S)N(Cc3ccco3)C2=O)cc1 | i | -8.3 | -2.2 | i | i | i | . | . | .
CCCc1ccc(NC(C)C(=O)Nc2ccc(S(=O)(=O)N3CCOCC3)cc2)cc1 (stereo not drawn) | . | . | . | . | . | i | . | . | .
CCNC(=S)/N=C(/Nc1ccccc1)Nc1nc(C)cc(C)n1 | i | -7.7 | 2.49 | i | i | i | i | i | i
COc1cccc(/C=N\NS(=O)(=O)c2ccccc2)c1OC | i | -10.2 | 0.08 | i | i | i | . | . | .
COc1ccc(Nc2ccnc3ccccc23)cc1 | i | -10.5 | -14.7* | i | i | i | i | i | 81.7%*
CC12CCC(=O)N1C(C(=O)NNC(=O)COc1ccccc1F)CS2 (stereo not drawn) | . | . | . | . | . | i | . | . | .
CC(C)(Oc1ccc(Cl)cc1)C(=O)OCC(=O)NCCc1ccccc1 | i | -14.0 | -6.36* | i | i | i | i | i | 39.3%*
CNCCC1Sc2ccccc2Oc2ccccc21 (stereo not drawn) | i | -5.5 | -5.94* | i | i | i | i | i | 1.9%*
SMILES | KCNK9 inh-1 | hERG protect | Kir21 block | KCNQ1 inh | KCNQ1 act | KCNK3 inh | hERG inh | KCNK9 inh-2 | Kir2-1 patch inh
COc1ccc(/C(C)=N/NC(=O)CN(c2ccc(OC)cc2)S(=O)(=O)c2ccccc2)cc1 | i | -9.8 | -0.02 | i | i | i | . | . | .
COc1ccc(/C=C/C(=O)NCc2cccnc2)cc1 | i | -1.6 | -0.01 | i | i | i | . | . | .
Cc1ccnn1CCC(=O)N1CCCC(N2CCN(c3cccc(Cl)c3)CC2)C1 (stereo not drawn) | i | -7.7 | -0.99 | i | i | i | . | . | .
CCOc1cc(/C=N/N=C(N)N)ccc1OCc1ccc(Cl)cc1 | i | -27.6 | -16.3* | 9* | i | i | 60.0%* | i | i
O=C1C(Cc2c[nH]c3ccccc23)NC(=S)N1Cc1ccccc1 (stereo not drawn) | i | -11.7 | -6.42* | i | i | i | i | i | 12.2%*
CC(C)NC(=O)N(C)C[C@H]1Oc2ccc(NS(=O)(=O)c3ccccc3)cc2C(=O)N([C@H](C)CO)C[C@H]1C | . | . | . | . | . | i | . | . | .
CC(=O)Oc1ccc2ccc(=O)oc2c1 | i | -4.1 | -0.3 | i | i | i | . | . | .
CNCCCCOc1ccccc1Cc1ccccc1 | i | -9.4 | -8.82* | i | i | . | i | i | 30.3%*
CC(C)CN(C(=O)COC(=O)CNC(=O)c1sc2ccccc2c1Cl)C1CCS(=O)(=O)C1 (stereo not drawn) | i | -15.8 | 5.48 | i | i | i | i | i | i
Cn1c(CN2CCN(S(C)(=O)=O)CC2)nc2cc([N+](=O)[O-])ccc21 | i | -4.7 | 0.94 | i | i | i | . | . | .
Cc1ccc(C(C)C)c(OCCN)c1 | i | -3.8 | -0.6 | i | i | i | . | . | .
COc1ccccc1N1CCN(CC(=O)Nc2sccc2C#N)CC1 | i | -9.1 | 0.66 | i | i | i | . | . | .
